Square brackets hold non-standard residues; d marks the D form. Peptide text beside a SMILES is read from it. * marks the point of attachment. Oic = O=C(O)[C@@H]1C[C@@H]2CCCC[C@@H]2N1; Phe(4-CN) = N#Cc1ccc(C[C@H](N)C(=O)O)cc1; Acryloyl = C=CC(=O)*
Columns and labels:
[1] = biological target: Tyrosine-protein kinase BTK (Homo sapiens, UniProt Q06187, C481S); test: Inhibition of recombinant human N-terminal His-tagged BTK C481S mutant expressed in baculovirus infected in Sf9 cells incubated for 1 hr by TR-FRET assay
Procedure, shortened: (§1)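 Proteros reporter displacement assay: enzyme pre-incubated with Cy5-labelled ATP-competitive kinase inhibitor probe, then unlabeled competitor added. Signal recorded for 1 hour and normalized at each time-point to high (enzyme + probe, no competitor) and low (enzyme, no probe, with competitor) controls. Technical triplicates.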

[2] = biological target: T1, Tyrosine-protein kinase BTK (Homo sapiens, UniProt Q06187); test: Inhibition of recombinant wild type human N-terminal His-tagged BTK expressed in baculovirus infected in Sf9 cells assessed as residence time incubated for 1 hr by TR-FRET assay; procedure, shortened: as §1
[3] = test system: Tyrosine-protein kinase BTK (Homo sapiens), Q06187 [C481S]; test: Inhibition of recombinant human N-terminal His-tagged BTK C481S mutant expressed in baculovirus infected in Sf9 cells assessed as residence time incubated for 1 hr by TR-FRET assay; procedure, shortened: as §1
[4] = biological target: T1, Tyrosine-protein kinase BTK; test: Inhibition of recombinant human N-terminal His-tagged BTK expressed in baculovirus infected in Sf9 cells incubated for 1 hr by TR-FRET assay
Procedure, shortened: (§2)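 Proteros reporter displacement assay. BTK is preincubated with a Cy5-labelled ATP-competitive probe, then unlabelled competitor is added and signal recorded over 1 h, in technical triplicates. Data normalized to high and low controls at each time point. IC50 is apparent after 1 h. kobs comes from a mono-exponential decay fit excluding the first point, and is refit as kobs = kinact·[I]/(KI+[I]) to give kinact, KI and kinact/KI.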

[5] = biological target: T1, Tyrosine-protein kinase BTK; test: Binding affinity to BTK (unknown origin) by mass spectrometry analysis relative to control; parameters: concentration or dose not given beside the values
Procedure, shortened: (§3)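 Wild-type or C481S BTK incubated with compound for one hour. Samples diluted to 0.1 mg/ml protein in 5% acetonitrile/0.1% formic acid, then reversed-phase C4 LC (80 °C, acetonitrile/0.1% FA gradient, UV 214 and 280 nm) coupled to positive-mode ESI-MS for intact mass. Adduct read as the mass shift versus BTK alone.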

[6] = test system: Tyrosine-protein kinase BTK (Homo sapiens), Q06187 [C481S]; test: Binding affinity to BTK C481S mutant (unknown origin) by mass spectrometry analysis relative to control; parameters: concentration or dose not given beside the values; procedure, shortened: as §3
[7] = test system: Tyrosine-protein kinase BTK (Homo sapiens), Q06187 [C481S]; test: Binding affinity to recombinant human BTK C481S mutant (389 to 659 residues) expressed in insect cells assessed as change in melting temperature at 50 uM incubated for 120 mins by thermal shift assay
Procedure, shortened: (§4)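 BTK (389-659), wild-type or C481S, at 5 μM with 50 μM compound for 120 min at room temperature in 20 mM HEPES pH 8.0, 0.5 mM TCEP, 150 mM NaCl, 0.01% Tween20, 0.5% DMSO. nanoDSF with a 20–95 °C ramp at 2.5 °C/min, tryptophan 350/330 nm ratio. Tm taken from the first-derivative maximum, three technical replicates. ΔTm is Tm with compound minus apo Tm.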

[8] = biological target: T1, Tyrosine-protein kinase BTK; test: Binding affinity to recombinant human BTK (389 to 659 residues) expressed in insect cells assessed as change in melting temperature at 50 uM incubated for 120 mins by thermal shift assay; procedure, shortened: as §4
[9] = biological target: T1, Tyrosine-protein kinase BTK; test: Inhibition of recombinant human N-terminal His-tagged BTK expressed in baculovirus infected in Sf9 cells assessed as ratio of inactivation constant to inhibitory constant incubated for 1 hr by TR-FRET assay; procedure, shortened: as §2
[10] = biological target: T1, Tyrosine-protein kinase BTK; test: Inhibition of recombinant human N-terminal His-tagged BTK expressed in baculovirus infected in Sf9 cells assessed as inactivation constant incubated for 1 hr by TR-FRET assay; procedure, shortened: as §2
[11] = biological target: T1, Tyrosine-protein kinase BTK; test: Inhibition of recombinant human N-terminal His-tagged BTK expressed in baculovirus infected in Sf9 cells assessed as inhibitory constant incubated for 1 hr by TR-FRET assay; procedure, shortened: as §2

T1 sequence (Q06187 whole entry): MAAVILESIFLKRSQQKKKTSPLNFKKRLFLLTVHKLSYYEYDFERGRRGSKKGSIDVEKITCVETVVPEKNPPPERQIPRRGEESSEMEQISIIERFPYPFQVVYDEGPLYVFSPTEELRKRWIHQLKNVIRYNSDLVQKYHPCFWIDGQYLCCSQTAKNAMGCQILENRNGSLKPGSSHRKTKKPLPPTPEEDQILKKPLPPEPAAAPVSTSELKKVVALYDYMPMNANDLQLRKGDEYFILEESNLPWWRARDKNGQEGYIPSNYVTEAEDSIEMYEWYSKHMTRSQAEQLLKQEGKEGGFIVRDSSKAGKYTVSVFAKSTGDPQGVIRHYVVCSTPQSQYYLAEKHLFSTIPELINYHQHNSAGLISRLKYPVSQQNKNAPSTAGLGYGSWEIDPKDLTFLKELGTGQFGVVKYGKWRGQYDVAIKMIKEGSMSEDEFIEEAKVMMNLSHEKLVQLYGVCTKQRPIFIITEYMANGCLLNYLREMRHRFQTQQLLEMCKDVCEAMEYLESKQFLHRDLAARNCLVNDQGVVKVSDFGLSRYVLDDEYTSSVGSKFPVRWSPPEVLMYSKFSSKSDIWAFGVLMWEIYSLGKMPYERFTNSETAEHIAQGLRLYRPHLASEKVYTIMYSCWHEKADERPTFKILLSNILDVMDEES
Sequence of Tyrosine-protein kinase BTK (Homo sapiens), Q06187 [C481S] (Q06187 whole entry C481S, the tested form may be a part): as the sequence (Q06187 whole entry) above, with C481S counted along it
Sequence of Tyrosine-protein kinase BTK (Homo sapiens, UniProt Q06187, C481S) (Q06187 2-659 C481S limits assumed): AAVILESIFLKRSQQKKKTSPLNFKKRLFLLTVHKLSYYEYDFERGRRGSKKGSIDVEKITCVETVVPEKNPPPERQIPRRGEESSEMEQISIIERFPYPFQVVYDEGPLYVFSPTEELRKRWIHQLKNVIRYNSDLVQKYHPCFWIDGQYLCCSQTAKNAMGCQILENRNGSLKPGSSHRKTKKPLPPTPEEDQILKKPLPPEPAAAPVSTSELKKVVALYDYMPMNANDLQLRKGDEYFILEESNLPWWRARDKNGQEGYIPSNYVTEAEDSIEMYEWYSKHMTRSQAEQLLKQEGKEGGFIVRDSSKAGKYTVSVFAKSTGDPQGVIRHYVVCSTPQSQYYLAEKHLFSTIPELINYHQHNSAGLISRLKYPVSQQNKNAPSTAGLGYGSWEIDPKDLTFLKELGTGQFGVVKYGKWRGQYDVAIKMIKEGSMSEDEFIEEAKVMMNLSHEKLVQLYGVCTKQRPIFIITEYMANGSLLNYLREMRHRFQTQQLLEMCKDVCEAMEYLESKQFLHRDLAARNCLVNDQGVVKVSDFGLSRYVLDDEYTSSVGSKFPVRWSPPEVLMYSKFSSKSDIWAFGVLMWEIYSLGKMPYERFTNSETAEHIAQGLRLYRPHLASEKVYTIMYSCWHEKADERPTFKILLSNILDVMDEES

CNC(=O)[C@H]1Cc2c([nH]c3ccccc23)CN1C(=O)[C@@H](Cc1ccccc1)NC(=O)c1c[nH]c(C(N)=O)c1
IC50 [1]: 56.2 nM
TIME [2]: 0.567 h
TIME [3]: 0.233 h
IC50 [4]: 22.7 nM

C=CC(=O)N1[C@H](C(=O)N[C@@H](Cc2ccc(C#N)cc2)C(=O)NC)C[C@@H]2CCCC[C@@H]21 (Acryloyl-[Oic]-[Phe(4-CN)]-NHMe)
IC50 [1]: > 59200 nM
Activity [5]: 94.4%
IC50 [4]: 36400 nM
Activity [6]: 0%

C=CC(=O)N1CCC[C@H](CC(=O)N2Cc3[nH]c4ccccc4c3C[C@@H]2C(=O)NC)C1
IC50 [1]: > 59200 nM
ΔTm [7]: 0.1 °C
Activity [5]: 97.9%
ΔTm [8]: 6.55 °C
IC50 [4]: 4760 nM
Activity [6]: 0%
Ratio [9]: 59.2 s⁻¹ M⁻¹

CNC(=O)[C@H]1Cc2c([nH]c3ccccc23)CN1C(=O)c1occc1CNc1ccc2nccnc2c1
IC50 [1]: 3.04 nM
ΔTm [7]: 13.4 °C
Activity [5]: 0%
TIME [2]: 0.15 h
ΔTm [8]: 13.2 °C
TIME [3]: 0.367 h
IC50 [4]: 3.78 nM
Activity [6]: 0%

CNC(=O)[C@H]1Cc2c([nH]c3ccccc23)CN1C(=O)C[C@@H](Cc1cccc(F)c1)NC(=O)C1CO1 (stereo partly specified)
Kinact [10]: 1.54 10^-2/s
IC50 [1]: > 59200 nM
Ki [11]: 9270 nM
IC50 [4]: 232 nM
Ratio [9]: 1660 s⁻¹ M⁻¹

CNC(=O)[C@@H](Cc1ccc(C#N)cc1)NC(=O)[C@@H](NC(=O)[C@@H]1CO1)c1ccccc1
Kinact [10]: 9.41 10^-3/s
IC50 [1]: > 59200 nM
ΔTm [7]: -0.15 °C
Activity [5]: 95.2%
ΔTm [8]: 6.36 °C
Ki [11]: 1930 nM
IC50 [4]: 84.2 nM
Activity [6]: 0%
Ratio [9]: 4880 s⁻¹ M⁻¹

CNC(=O)[C@@H](Cc1ccc(C#N)cc1)NC(=O)[C@@H](NC(=O)[C@]1(C)CO1)[C@@H](C)OC(C)(C)C
Kinact [10]: 8.22 10^-3/s
IC50 [1]: > 59200 nM
ΔTm [7]: 0.23 °C
Activity [5]: 92.3%
ΔTm [8]: 4.51 °C
Ki [11]: 1250 nM
IC50 [4]: 58.1 nM
Activity [6]: 0%
Ratio [9]: 6580 s⁻¹ M⁻¹

Source: ChEMBL document CHEMBL4811293, “Novel irreversible covalent BTK inhibitors discovered using DNA-encoded chemistry” (Bioorg Med Chem, 2021)
